Screens as filed in PubChem BioAssay.
Rows were chosen to be rich in hits. Some 1.3% of all compounds tested hit in one or more screens of this group.
G6PDH counter – counter-screen for G6PDH assay hits: L. mesenteroides G6PDH inhibition. Purified L. mesenteroides G6PDH, diaphorase/resazurin coupled fluorescence, 45 min. 200,000 tested, 0.12% active. inhibition, % at 5 µM. AID 1020; in the data active = inhibition above about 50%
PfG6PD inh – PfG6PD (Plasmodium falciparum) enzyme inhibition. PfGluPho enzyme, NADPH resazurin-diaphorase fluorescence. inhibition, % at 20 µM. 350,000 tested, 0.78% active. AID 504690;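 active = inhibition reaching at least a set limit at 20 µM in the primary screen, cut at about 59% in these data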;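 also: 0% = DMSO wells with substrate and 100% = DMSO wells lacking glucose-6-phosphate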
Diaph inh CS – diaphorase inhibition or chemical oxidation counter-screen; AID 1217; 190,000 tested, 0.69% active; inhibition, % at 20 µM; diaphorase resazurin-to-resorufin fluorescence, NADH, 16 min; bacterial (C. kluyveri) enzyme, not human;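 active = primary screen inhibition at 20 µM above a set limit, cut at about 50% in these data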;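 also: plate controls were DMSO with full reaction for no effect and wells lacking NADH for full effect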
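controls = No-NADH positive control and DMSO neutral control | system = Clostridium kluyveri diaphorase enzyme | timing = reaction incubation of 16 min at room temperature | signal = resorufin fluorescence 544/590 nm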
HKDC1 inh – blocks human hexokinase HKDC1 activity; Q2TB90; 340,000 tested, 0.16% active; recombinant HKDC1, G6PDH/diaphorase resazurin coupled fluorescence; inhibition, % at 20 µM;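 active = inhibition above about 35% when tested at 20 µM, limit read from the data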;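 also: plate controls were DMSO wells with enzyme for no effect and DMSO wells lacking enzyme for full effect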
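Test system: HK5 enzyme. Quantity: 5 µg/mL HK5 final. Reagent: glucose and ATP substrates. Schedule: 90 min reaction incubation at room temperature, dark. Technique: resazurin-to-resorufin fluorescence via G6PDH and diaphorase coupling, 525/613 nm. Control set: DMSO wells with and without enzyme mix.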
Starred values were filed as active, the others as inactive; / = no result shown.

SMILES | G6PDH counter | PfG6PD inh | Diaph inh CS | HKDC1 inh
Cc1nnc(SCC(=O)Nc2ccc(S(N)(=O)=O)cc2)n(N)c1=O | / | 1 | / | -2
CCOc1ccc2[nH]c(=O)c(C(c3nnnn3CC3CCCO3)N3CCc4ccccc4C3)cc2c1 (configuration not stated) | 14 | 2 | 59* | 2
CCN1CCN(C(=S)c2ccc(Cl)cc2)CC1 | 2 | 81* | 18 | -2
CCOC(=O)c1cnc2ccc(C(=O)OC)cc2c1NCCCN1CCOCC1 | / | 27 | / | 9
O=C(CSc1nnc(-c2ccccc2F)n1C1CC1)NCc1ccco1 | / | 11 | / | 0
COc1cccc(-c2c(C(=O)N/N=C/c3sccc3C)nnn2-c2nonc2N)c1 | / | 91* | / | 3
COc1cc(C(C)=O)ccc1OCC(=O)NCc1ccccc1CN1CCCC1 | / | -2 | / | /
O=C1OC/C(=C(/O)c2ccc(Cl)cc2)C1=O | / | -14 | / | 1
COc1ccc(C=Nc2ccc3[nH]ncc3c2)c(O)c1 | 40 | 22 | 66* | 10
CNC1=C(N(C(C)=O)c2ccc(Br)cc2)C(=O)c2ccccc2C1=O | 52* | 44 | 41 | 9
CCN(CC)S(=O)(=O)c1cccc(-c2n[nH]c(=S)n2/N=C/c2ccc(OC)cc2)c1 | 6 | 9 | 78* | -2
O=C(c1cc(S(=O)(=O)N2CCOCC2)ccc1F)N1CCc2ccccc21 | / | -18 | / | 0
CCn1c(COc2ccccc2OC)nnc1SCC(=O)NC1CCCC1 | / | -15 | / | 2
CN(/C=C/C(=C\C=[N+](C)c1ccccc1)OCCCS(=O)(=O)[O-])c1ccccc1 | 17 | -9 | 59* | -3
Cc1cn(C2CCCCC2)c(=O)n(-c2ccccc2)c1=O | / | -10 | / | 2
CCSC1=C(C#N)C(c2ccc(OC)c(OC)c2)CC(=O)N1 (configuration not stated) | 12 | 7 | 8 | -6
CCN(CC(=O)Nc1ccc(NC(C)=O)cc1)C(=O)C1(c2ccccc2)CC1 | / | 7 | / | -6
O=C(CN1CCCC1c1cccs1)Nc1cc(S(=O)(=O)N2CCCCC2)ccc1Cl (configuration not stated) | / | 6 | / | -3
O=C(CSc1nnc(-c2ccco2)c(-c2ccco2)n1)c1ccccc1 | 29 | 31 | / | 3
Cc1ccc(S(=O)(=O)N2C[C@H]3[C@H]4C(=O)N(c5ccccc5)C(=O)[C@H]4C[C@H](OC(=O)NCc4ccccc4)[C@@]3(O)C2)cc1 | / | -11 | / | /
Cc1ccc(Nc2nc(-c3ccc(O)c(O)c3)cs2)nc1 | 24 | 39 | 83* | -3
Cc1ccc2sc(C)[n+](CCO)c2c1 | -2 | 45 | 7 | -7
COc1ccc(N=C2S/C(=C\c3ccc(OC(C)C(=O)O)c(OC)c3)C(=O)N2CCc2c[nH]c3ccccc23)cc1 (configuration not stated) | 8 | -11 | 58* | -4
O=C(CC(C(=O)O)c1c[nH]c2ccccc12)c1ccccc1 (configuration not stated) | 6 | -18 | 78* | -1
Cc1cccc(C)c1NS(=O)(=O)c1ccc(-c2cnc(C3CC3)o2)cc1 | / | -4 | / | 3
SMILES | G6PDH counter | PfG6PD inh | Diaph inh CS | HKDC1 inh
CCOc1cc2c(C#N)c(N3CCCCC3)nc(N)c2c(N)n1 | 47 | 27 | 58* | 19
Cc1ccc(NC(=O)C2CCN(S(C)(=O)=O)CC2)cc1Cl | / | -6 | / | 2
CC(Sc1ccc2c(c1)OCCO2)C(=O)Nc1ncc(Cl)cc1Cl (configuration not stated) | 18 | -25 | 64* | 29
CCOc1ccc2c(c1)C(C)=CC(C)(C)N2C(=O)Nc1ccccc1 | 18 | 78* | 48 | 4
O=c1c2c([N+](=O)[O-])cc([N+](=O)[O-])cc2sn1Cc1ccccc1 | / | 124* | / | 3
Cc1nc(N)sc1-c1csc(Nc2ccc(S(N)(=O)=O)cc2)n1 | / | 45 | / | -3
CCC1=C/C(=C/c2sc3ccccc3[n+]2CC)CC(C)(C)C1 | -3 | 61* | 17 | 2
Cc1ccc(-n2nnnc2Sc2ccc(S(=O)(=O)NCCN(C)C)cc2[N+](=O)[O-])cc1 | 10 | 0 | 53* | 21
CC(=O)NC(CC(=O)Nc1ccc(S(=O)(=O)NC2=NCCCCC2)cc1)c1ccccc1 (configuration not stated) | / | -12 | / | -6
C=CC[C@]12CCc3ccccc3C1N(c1ccc(C(=O)OCC)cc1)C2=O (some centres not stated) | / | 11 | / | 0
Cn1c(=N)n(CC(O)c2ccco2)c2ccccc21 (configuration not stated) | 5 | 13 | 14 | -2
CCOC(=O)c1c(NC(=O)OC)sc(C(=O)N(C)C)c1C | 3 | 18 | 22 | -4
Cc1nnc(NC(=O)CCC(=O)N2CCN(S(=O)(=O)c3cc([N+](=O)[O-])ccc3C)CC2)s1 | / | 10 | / | -3
Oc1cc2c(cc1C(c1ccc(Cl)c(Cl)c1)N1CCCC1)OCO2 (configuration not stated) | 20 | 62* | 9 | 20
O=C(O)CCCn1c(=S)[nH]c2c(sc3ccc([N+](=O)[O-])cc32)c1=O | -4 | -1 | 84* | -1
Nc1cccc([N+](=O)[O-])c1 | -5 | -9 | 1 | -3
CCn1c(SCC(=O)Nc2ccccc2Br)nnc1-c1cnccn1 | / | 40 | / | -6
CCN(CC)C(=O)CSc1nc2c(sc(=S)n2Cc2ccco2)c(=O)n1-c1ccccc1 | 1 | 11 | 51* | 1
Clc1ccc(C2Nc3cccc4cccc(c34)N2)cc1 | / | 32 | / | 12
NC(=O)CC1Nc2cccc3cccc(c23)NC1=O (configuration not stated) | -19 | 34 | 56* | 0
O=C(NNS(=O)(=O)c1ccccc1F)c1ccccc1-n1cccc1 | / | -31 | / | 1
Oc1ccc2ccccc2c1C=Nc1ccc(Cl)cn1 | 58* | 39 | 62* | 21
O=C(CC1CCCCC1)NCCS(=O)(=O)N1CCN(c2ccccc2)CC1 | / | -7 | / | 2
COc1ccccc1CNC(=O)CCC(=O)N1Cc2cccc(OC)c2Oc2ncccc21 | / | 9 | / | -2
CCc1cccc(C)c1NC(=O)c1cc(=O)[nH]c2ccc(S(=O)(=O)N3CCOCC3)cc12 | / | 1 | / | -10
SMILES | G6PDH counter | PfG6PD inh | Diaph inh CS | HKDC1 inh
CCCC(=O)N1CCN(c2ccc(NC(=O)c3cc4ccccc4o3)cc2Cl)CC1 | -32 | 98* | -2 | 14
Cc1nn(-c2ccccc2)c(Cl)c1/C=N/Nc1nc2ccccc2[nH]1 | -36 | 17 | 13 | 0
Nc1ccc(-c2nc3ccc([N+](=O)[O-])cc3[nH]2)cc1 | -19 | 32 | 7 | -2
Cc1ccc(C(=O)N/C(=C\c2ccccc2F)c2nc(=S)[nH][nH]2)cc1 | 4 | 1 | 51* | -14
C#CCOCCOCCOCCNc1nc(N2CCN(C(=O)CCCCCCCCCCNC(=O)[C@H](CCCCN)n3cc(CCO)nn3)CC2)nc(N2CCN(C(=O)CCCCCCCCCCNC(=O)[C@H](CCCN=C(N)N)n3cc(C[C@@H](C)CC)nn3)CC2)n1 | / | 62* | / | -3
COC(=O)c1cccc(-n2sc3ccccc3c2=O)c1 | / | 117* | / | 2
Cc1ccccc1NC(=O)C(C)OC(=O)C1CCCO1 (configuration not stated) | / | -6 | / | /
CCCCCCc1ccc(N2C[C@H](Cc3ccccc3)[C@@H](CC(=O)Nc3ccccc3)C2=O)cc1 | / | 15 | / | 1
